Measured values reported in ChEMBL document CHEMBL5126550, “In Silico Optimized Stapled Peptides Targeting WASF3 in Breast Cancer” (2022).
Values belong to the compound of their own block, whether it stands above or below them. Calls of active or inactive are those of the source. No cut-off for these calls is given here. Square brackets hold non-standard residues; d marks the D form. Peptide text beside a SMILES is read from it. Gly(pent-4-enyl) = C=CCCC[C@H](N)C(=O)O

Experiments:
MDA-MB-231 [1] = test: Antiinvasive activity against human MDA-MB-231 cells assessed as reduction in cell motility incubated for 18 hrs by wound healing assay relative to control; format: functional, cell-based; settings: dose 0.5-2 µM, DDE = dose-dependent effect
MDA-MB-231 [2] = test: Induction of WRC disruption in human MDA-MB-231 cells assessed as increase in actin stress fiber formation at 2 uM incubated for 4 hrs by phalloidin-iFluor 594 dye based inverted fluorescent microscopic method; format: functional, cell-based
In short: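 Cells treated 4 h with biotin-labeled peptides, scramble control or DMSO. Cells then fixed, permeabilized and stained with phalloidin-iFluor 594 to show polymeric actin stress fibers by fluorescence imaging. n = 4.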

MDA-MB-231 [3] = test: Drug uptake in human MDA-MB-231 cells by measuring uptake of fluorescence intensity in cytoplasm at 2 uM measured after 4 hrs by fluorescence microscopy method; format: functional, cell-based
In short: (§1)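 Cells incubated 4 h with 5(6)-carboxyfluorescein-labeled peptide (2 μM or 10 μM) or DMSO. Cytoplasmic fluorescence imaged by fluorescence microscopy. n = 4.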

MDA-MB-231 [4] = test: Antiinvasive activity against human MDA-MB-231 cells assessed as reduction in cell motility at 2 uM incubated for 18 hrs by wound healing assay; format: functional, cell-based
[5] = target: Abl interactor 2 (Homo sapiens) (UniProt Q9NYB9); test: Binding affinity to ABI2 in human MDA-MB-231 cells at 2 uM measured after 4 hrs by measuring pulldown using streptavidin agarose resin by immunoblot analysis
Chain of Abl interactor 2 (Homo sapiens) (Q9NYB9 whole entry, looked up): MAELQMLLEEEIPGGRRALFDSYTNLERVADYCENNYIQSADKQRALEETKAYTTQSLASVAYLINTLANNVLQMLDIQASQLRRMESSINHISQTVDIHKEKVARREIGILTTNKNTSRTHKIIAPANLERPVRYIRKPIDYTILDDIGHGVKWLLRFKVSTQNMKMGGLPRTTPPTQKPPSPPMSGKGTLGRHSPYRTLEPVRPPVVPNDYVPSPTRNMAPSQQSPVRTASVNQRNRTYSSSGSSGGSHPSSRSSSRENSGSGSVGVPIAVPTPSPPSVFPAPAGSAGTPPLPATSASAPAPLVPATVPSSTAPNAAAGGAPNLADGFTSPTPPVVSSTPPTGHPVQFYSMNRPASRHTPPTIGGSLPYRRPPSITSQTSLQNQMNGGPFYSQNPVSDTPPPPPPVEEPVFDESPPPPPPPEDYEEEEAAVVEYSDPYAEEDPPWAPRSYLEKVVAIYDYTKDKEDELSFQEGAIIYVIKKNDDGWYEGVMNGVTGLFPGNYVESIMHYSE

MDA-MB-231 [6] = test: Antiinvasive activity against human MDA-MB-231 cells assessed as reduction in number of invading cells incubated for 24 hrs by crystal violet staining based matrigel trans well migration assay; format: functional, cell-based; settings: dose 0.5-2 µM, DDE = dose-dependent effect
In short: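 Matrigel invasion assay with peptide at 0.5–2 μM, scramble control (2 μM), reference peptide (10 μM) or DMSO. Invading cells fixed with paraformaldehyde, stained with crystal violet, imaged and counted in ImageJ. At least three independent assays; mean ± SD; one-way ANOVA with Bonferroni test.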

[7] = Downregulation of MMP9 expression in human MDA-MB-231 cells at 2 uM measured after 72 hrs by immunoblot analysis relative to control; format: functional
In short: (§2)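 Cells exposed 72 h to peptides, scramble control or vehicle. MMP9 protein levels measured by immunoblotting and quantified by densitometry across three independent blots. Levels compared against scramble control and vehicle.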

MDA-MB-231 [8] = test: Antiinvasive activity against human MDA-MB-231 cells assessed as reduction in cell motility at 0.5 to 2 uM incubated for 18 hrs by wound healing assay relative to control; format: functional; parameters: scale not given: the % may be the effect or the level left; settings: dose 0.5-2 µM
MDA-MB-231 [9] = test: Downregulation of MMP9 expression in human MDA-MB-231 cells at 2 uM measured after 72 hrs by immunoblot analysis; format: functional, cell-based; in short: as §2
[10] = target: T1, Actin-binding protein WASF3 (Homo sapiens) (UniProt Q9UPY6); test: Degradation of WASF3 in human serum starved MDA-MB-231 cells assessed as reduction in ABI2 expression at 2 uM measured after 72 hrs by Western blot analysis; format: cell-based
T1 sequence (whole entry): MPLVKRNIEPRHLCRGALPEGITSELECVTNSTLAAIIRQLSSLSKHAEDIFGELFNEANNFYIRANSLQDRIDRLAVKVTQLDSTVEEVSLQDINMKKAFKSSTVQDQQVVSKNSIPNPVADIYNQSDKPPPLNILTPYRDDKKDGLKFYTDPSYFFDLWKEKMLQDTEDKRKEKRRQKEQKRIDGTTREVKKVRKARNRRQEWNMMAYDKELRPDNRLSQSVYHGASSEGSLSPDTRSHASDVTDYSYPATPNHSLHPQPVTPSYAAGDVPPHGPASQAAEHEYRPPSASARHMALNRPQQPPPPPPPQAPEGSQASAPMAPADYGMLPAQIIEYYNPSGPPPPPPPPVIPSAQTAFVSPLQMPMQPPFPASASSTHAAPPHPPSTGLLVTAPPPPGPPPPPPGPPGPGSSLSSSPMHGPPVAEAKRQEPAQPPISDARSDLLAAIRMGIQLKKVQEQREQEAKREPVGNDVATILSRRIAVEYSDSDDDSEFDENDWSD
In short: (§3)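 Cells treated 72 h with peptides or controls. Lysates immunoblotted for ABI2 and WASF3. Band densitometry from three independent Western blots.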

[11] = target: T1, Actin-binding protein WASF3 (Homo sapiens); test: Degradation of WASF3 in human serum starved MDA-MB-231 cells assessed as reduction in WASF3 expression at 2 uM measured after 72 hrs by Western blot analysis; format: cell-based; in short: as §3
MDA-MB-231 [12] = test: Drug uptake in human MDA-MB-231 cells by measuring uptake of fluorescence intensity in cytoplasm at 10 uM measured after 4 hrs by fluorescence microscopy method; format: functional, cell-based; in short: as §1
MDA-MB-231 [13] = test: Drug uptake in human MDA-MB-231 cells by measuring uptake of fluorescence intensity in cytoplasm at 10 uM measured after 4 hrs by fluorescence microscopy method

- Activity [5]: Active
- Activity [10]: Active
- Activity [11]: Active
SMILES: C=CCCC[C@H](NC(=O)[C@H](CCCCN)NC(=O)[C@H](CO)NC(=O)[C@H](CC(C)C)NC(=O)[C@H](CCCC=C)NC(=O)[C@H](CO)NC(=O)[C@H](CC(C)C)NC(=O)[C@H](CCCCN)NC(=O)[C@H](CCCNC(=N)N)NC(=O)[C@@H](NC(=O)[C@@H](NC(=O)[C@@H](N)CCCCN)[C@@H](C)CC)[C@@H](C)CC)C(=O)N[C@@H](C)C(=O)N[C@@H](CCC(=O)O)C(=O)N[C@@H](CCCCN)C(=O)N[C@H](C(=O)N[C@@H](Cc1ccccc1)C(=O)NCC(=O)N[C@@H](CCC(=O)O)C(=O)N[C@@H](CC(C)C)C(=O)N[C@@H](Cc1ccccc1)C(=O)N[C@@H](CCCCN)C(=O)O)[C@@H](C)CC (H-KIIRKLS[Gly(pent-4-enyl)]LSK[Gly(pent-4-enyl)]AEKIFGELFK-OH)
- Activity (MDA-MB-231 [1]): Dde
- Activity (MDA-MB-231 [2]): Active
- Drug uptake (MDA-MB-231 [3]): Active
- Activity (MDA-MB-231 [4]): Active
- Activity (MDA-MB-231 [6]): Dde
- Activity [7]: 40%
- Activity (MDA-MB-231 [8]): 48%
- Activity (MDA-MB-231 [9]): Active
- Drug uptake (MDA-MB-231 [12]; dose 2.0 µM, in the assay text read “at 2 uM” for “at 10 uM”): Active

- Activity [10]: Active
- Activity [11]: Active
SMILES: C=CCCC[C@H](NC(=O)[C@H](CO)NC(=O)[C@H](CC(N)=O)NC(=O)[C@@H](NC(=O)[C@H](CCCC=C)NC(=O)[C@H](CCCCN)NC(=O)[C@H](CCC(=O)O)NC(=O)[C@@H](N)CC(C)C)[C@@H](C)O)C(=O)N[C@@H](CC(C)C)C(=O)N[C@@H](C)C(=O)N[C@@H](CCCCN)C(=O)N[C@H](C(=O)N[C@H](C(=O)N[C@@H](CCCNC(=N)N)C(=O)N[C@@H](CCC(N)=O)C(=O)N[C@@H](CC(C)C)C(=O)O)[C@@H](C)CC)[C@@H](C)CC (H-LEK[Gly(pent-4-enyl)]TNS[Gly(pent-4-enyl)]LAKIIRQL-OH)
- Drug uptake (MDA-MB-231 [13]): Active
- Drug uptake (MDA-MB-231 [12]; dose 10.0 µM): Active

SMILES: C=CCCC[C@H](NC(=O)[C@H](CO)NC(=O)[C@H](CC(C)C)NC(=O)[C@H](CCCCN)NC(=O)[C@H](CO)NC(=O)[C@H](CC(C)C)NC(=O)[C@H](CCC(N)=O)NC(=O)[C@H](CCCNC(=N)N)NC(=O)[C@@H](NC(=O)[C@@H](NC(=O)[C@@H](N)CCCCN)[C@@H](C)CC)[C@@H](C)CC)C(=O)N[C@@H](Cc1cnc[nH]1)C(=O)N[C@@H](C)C(=O)N[C@@H](CCC(=O)O)C(=O)N[C@@H](CCCC=C)C(=O)N[C@H](C(=O)N[C@@H](Cc1ccccc1)C(=O)NCC(=O)N[C@@H](CCC(=O)O)C(=O)N[C@@H](CC(C)C)C(=O)N[C@@H](Cc1ccccc1)C(=O)N[C@@H](CCCCN)C(=O)O)[C@@H](C)CC (H-KIIRQLSKLS[Gly(pent-4-enyl)]HAE[Gly(pent-4-enyl)]IFGELFK-OH)
- Activity (MDA-MB-231 [4]): Active

SMILES: C=CCCC[C@H](NC(=O)[C@H](CCCNC(=N)N)NC(=O)[C@@H](NC(=O)[C@@H](NC(=O)[C@@H](N)CCCC=C)[C@@H](C)CC)[C@@H](C)CC)C(=O)N[C@@H](CC(C)C)C(=O)N[C@@H](CO)C(=O)N[C@@H](CCCCN)C(=O)N[C@@H](CC(C)C)C(=O)N[C@@H](CO)C(=O)N[C@@H](CCCCN)C(=O)N[C@@H](Cc1cnc[nH]1)C(=O)N[C@@H](C)C(=O)N[C@@H](CCC(=O)O)C(=O)N[C@@H](CCCCN)C(=O)N[C@H](C(=O)N[C@@H](Cc1ccccc1)C(=O)NCC(=O)N[C@@H](CCC(=O)O)C(=O)N[C@@H](CC(C)C)C(=O)N[C@@H](Cc1ccccc1)C(=O)N[C@@H](CCCCN)C(=O)O)[C@@H](C)CC (H-[Gly(pent-4-enyl)]IIR[Gly(pent-4-enyl)]LSKLSKHAEKIFGELFK-OH)
- Activity (MDA-MB-231 [4]): Active

SMILES: C=CCCC[C@H](NC(=O)[C@H](CO)NC(=O)[C@H](CC(C)C)NC(=O)[C@H](CCC(N)=O)NC(=O)[C@H](CCCC=C)NC(=O)[C@@H](NC(=O)[C@@H](NC(=O)[C@@H](N)CCCCN)[C@@H](C)CC)[C@@H](C)CC)C(=O)N[C@@H](CC(C)C)C(=O)N[C@@H](CO)C(=O)N[C@@H](CCCCN)C(=O)N[C@@H](Cc1cnc[nH]1)C(=O)N[C@@H](C)C(=O)N[C@@H](CCC(=O)O)C(=O)N[C@@H](CCCCN)C(=O)N[C@H](C(=O)N[C@@H](Cc1ccccc1)C(=O)NCC(=O)N[C@@H](CCC(=O)O)C(=O)N[C@@H](CC(C)C)C(=O)N[C@@H](Cc1ccccc1)C(=O)N[C@@H](CCCCN)C(=O)O)[C@@H](C)CC (H-KII[Gly(pent-4-enyl)]QLS[Gly(pent-4-enyl)]LSKHAEKIFGELFK-OH)
- Activity (MDA-MB-231 [4]): Active
